Bioassay records: PubChem BioAssay, several laboratories
IEC-6 tox: counter-screen for KLF5 inhibitors: cytotoxicity in IEC-6 cells; IEC-6 cytotoxicity, luminescence viability; inhibition, % at 5 µM; 290,000 compounds, 0.78% hits; AID 1825
b-catenin transl: modulators of beta-catenin nuclear translocation | nuclear translocation activity, % at 5 µM | 190,000 compounds, 0.3% hits | HeLa beta-catenin nuclear translocation, immunofluorescence imaging | AID 1665;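 active = nuclear translocation activity above 50% at 5 µM, with a well cell count of 50 or more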;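 note: per-cell ratio of nuclear to cytoplasmic median beta-catenin stain intensity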
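Test system: human HeLa cell line; Doses: 5 µM primary, 0.02–20 µM confirmation; Incubation: 24 h compound exposure, 37°C; Detection: beta-catenin immunofluorescence imaging with DAPI; Read-out: beta-catenin nuclear/cytoplasmic ratio, % activation.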
MT stabilizer: stabilizes microtubules in HeLa cells | HeLa tubulin immunostaining HCS, 24 h; share of cells brighter than vehicle mean+2SD | % tubulin-high responders, % at 10 µM | 200,000 compounds, 0.83% hits;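 active = plate Z-score above 3 for both tubulin-high and condensed-nucleus cell shares, with cell loss under 80%, at 10 µM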;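 note: anti alpha tubulin signal scored within the nucleus-defined area of each cell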
Ba/F3 V617F tox: reduce viability of Ba/F3 cells dependent on JAK2V617F. Ba/F3 EpoR-JAK2V617F viability, ATP luminescence. inhibition, % at 5.6 µM. 220,000 compounds, 1.1% hits. AID 1446;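 active = inhibition above the campaign mean plus 3 SD over all tested compounds, cut at about 24% in these data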;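 note: cytokine-independent growth of Ba/F3 cells driven by EpoR plus mutant JAK2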
KLF5 inhibitor: inhibitors of KLF5 expression. DLD-1 KLF5 promoter-luciferase reporter, luminescence. inhibition, % at 5 µM. 290,000 compounds, 0.23% hits;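 active = inhibition above a per-plate limit of that plate's mean compound inhibition plus 3 SD, cut at about 60% in these data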;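 note: higher means less KLF5 promoter-driven luciferase light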
BaF3 tox: reduces parental Ba/F3 cell viability, JAK2V617F counter-screen; CellTiter-Glo ATP luminescence; inhibition, % at 5.6 µM; 220,000 compounds, 1.1% hits; AID 1486;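 active = inhibition above a per-campaign cutoff, the mean inhibition of all tested compounds plus 3 SD, cut at about 27% in these data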
IEC-6 cytotox cf: IEC-6 cytotoxicity, confirmation assay. shares compounds with IEC-6 tox. IEC-6 rat intestinal epithelial viability, luminescence. inhibition, % at 5 µM. 1,900 compounds, 63% hits
A number is an active result; . = inactive; / = no result given. Only some compounds are listed: those with a hit (about 2.1% of all), similar ones and a draw of the others. Cut-off read from the data, not from the text of the source, unless noted: active = inhibition above about 22%; inactive = the rest.

SMILES | IEC-6 tox | b-catenin transl | MT stabilizer | Ba/F3 V617F tox | KLF5 inhibitor | BaF3 tox | IEC-6 cytotox cf
O=C(NNc1ccccc1F)c1ccccc1 | 25.5 | . | / | . | . | . | .
CC(=O)c1ccc(Nc2cc(C)nc3ccccc23)cc1 | 38.3 | . | 27.4 | . | . | . | 34.8
CC1=Nc2cc(C(=O)NCCN3CCOCC3)ccc2Sc2c(C)ccc(C)c21 | 33.1 | / | / | / | . | / | 32.3
Cc1ccccc1NC(=O)c1ccc([N+](=O)[O-])o1 | . | . | . | . | . | . | /
CC1=C(C(=O)Nc2ccc(CC(=O)NCc3ccc(OC(C)C)cc3)cc2)SCCO1 | 82.2 | / | / | / | . | / | 60.3
Cc1nnc(NC(=O)CSc2nnc3c(n2)[nH]c2ccc(Br)cc23)s1 | . | / | / | / | . | / | /
Fc1ccc(NC(=S)N2CCOCC2)cc1Cl | 58 | . | . | 97 | . | 100 | .
Cc1ccc2[nH]c3c(NCc4ccccc4)ncnc3c2c1 | 30.3 | / | / | / | . | / | .
O=C1c2[nH]nc(-c3ccccc3O)c2C(c2ccc(F)cc2)N1Cc1ccco1 (centres undefined) | . | . | . | . | . | . | /
COC(=O)c1ccc(Nc2cc(C)nc3ccccc23)cc1 | 23 | 79 | / | . | . | . | 27
CNC(=O)CN(C1CCCCC1)S(=O)(=O)c1ccc(OC)c(Cl)c1 | . | . | . | . | . | . | /
O=C(Nc1cccnc1)c1ccc(-c2ccccc2)cc1 | . | . | . | . | . | . | /
O=C(CSc1nc(-c2ccco2)cc(C(F)(F)F)n1)Nc1cccnc1 | 29 | . | 58 | . | . | . | .
COc1ccc(C2C(C(=O)Nc3cc(OC)c(OC)c(OC)c3)c3ccccc3C(=O)N2C)cc1 (centres undefined) | 59 | 73 | . | 41 | . | 61 | 60
CCOC(=O)C1CCN(S(=O)(=O)c2c(Cl)ccc3nonc23)CC1 | 100 | / | / | / | . | / | 41
CN(Cc1ccccc1)Cc1nc2c(c(=O)n(C)c(=O)n2C)n1CCc1ccccc1 | . | / | . | . | . | . | /
C=CCn1cc(C(=O)NCCOC)c(=O)c2cc(S(=O)(=O)N3CCCCCC3)ccc21 | 24.1 | / | / | / | . | / | .
COc1ccc(-c2[nH]c(-c3ccc(C)cc3)nc2SCC(=O)Nc2nccs2)cc1 | . | . | . | . | . | . | /
COc1ccc(CCC(=O)Nc2ncc(C)s2)cc1OC | . | / | / | / | . | / | /
COc1ccc(C(=O)CSc2ccc(-c3ccccc3)nn2)cc1 | . | . | . | . | . | . | /
CCOC(=O)c1c(C)[nH]c(C)c1C(=O)Cn1nnc(-c2ccccc2C)n1 | . | / | . | . | . | . | /
O=c1[nH]cnc(O)c1N=Nc1ccccc1 | . | / | / | / | . | / | /
COc1ccc(C(=O)N/N=C/c2ccc(OC(=O)c3ccccc3)cc2)cc1 | . | . | . | . | . | . | /
CCC[C@H](CN[C@@H](CNC)[C@H](C)CC)NCCc1cc(C(F)(F)F)cc(C(F)(F)F)c1 | 36 | / | / | / | . | / | 57
CCOC(=O)CNC(=O)Cn1cnc2c(nnn2-c2ccccc2)c1=O | . | / | / | / | . | / | /
SMILES | IEC-6 tox | b-catenin transl | MT stabilizer | Ba/F3 V617F tox | KLF5 inhibitor | BaF3 tox | IEC-6 cytotox cf
COc1ccc(N2CCN(C(=O)c3ccccc3NS(=O)(=O)c3ccc(C)cc3)CC2)cc1 | . | / | / | / | . | / | /
c1ccc(Cn2nnc3c(N4CCCCCC4)ncnc32)cc1 | . | . | . | . | . | . | /
COc1ccc(/C=N/n2cncn2)cc1Cn1cc([N+](=O)[O-])cn1 | . | . | / | . | . | . | /
Cc1ccc2nc(SCC(=O)Nc3cc(C(F)(F)F)ccc3N3CCOCC3)[nH]c2c1 | 82 | / | 22 | 78 | . | 75 | 60
Clc1ccc2c(c1)C=Nc1c(NCc3ccccc3)ncnc1O2 | . | . | . | . | . | . | /
COc1cc(C(=S)N2CCN(c3cccc(Cl)c3)CC2)ccc1O | 27.7 | 50.1 | 24.3 | . | . | . | .
CCOC(=O)C1CCCN(S(=O)(=O)c2ccc(C)cc2)C1 (centres undefined) | . | . | . | . | . | . | /
COCCn1c(=S)[nH]c2cc(C(=O)N3CCN(c4ccccc4OC)CC3)ccc2c1=O | . | . | . | . | . | . | /
CC(C)(C)n1cnc2cc(NCc3cccs3)ccc21 | . | . | . | . | . | . | /
N#Cc1cc([N+](=O)[O-])cnc1Nc1ccccc1 | . | . | . | . | . | . | /
CC(C)c1ccc(N(CC(=O)NCC2CCCO2)C(=O)Cn2nnc(-c3cccs3)n2)cc1 (centres undefined) | . | . | . | . | . | . | /
Cc1cc(C)n(/N=C/c2cccs2)c(=O)c1C#N | 70.6 | . | . | . | . | . | .
COC(=O)c1oc2ccccc2c1NC(=O)/C=C/C(=O)O | . | . | . | . | . | . | /
COC(=O)c1sc(NC(=O)c2ccc([N+](=O)[O-])o2)c(C#N)c1C | 22 | . | / | . | . | . | 26
O=C(CSc1cccc[n+]1[O-])c1cc2ccccc2o1 | 25.4 | . | . | . | . | . | .
CC(=O)Nc1ccc(NC(=O)c2nc(S(=O)(=O)Cc3ccccc3)ncc2Cl)cc1 | 26 | / | / | / | . | / | .
CCOC(=O)CSc1ccc(C(=O)Nc2ccc(OC)cc2)cn1 | . | . | . | . | . | . | /
COc1ccc(C(C)(C)C)cc1NC(=O)c1cc(S(=O)(=O)N(C)C)ccc1N1CCCC1 | . | . | . | . | . | . | /
c1cnc(N2CCN(c3ncnc4c3oc3ccccc34)CC2)nc1 | / | . | / | / | / | / | /
O=c1cc(-c2ccccc2)[nH]c2cc(Cl)ccc12 | 57 | / | . | 80 | . | 46 | 58
O=C(O)c1ccc(N/N=C/C=C/c2ccccc2[N+](=O)[O-])cc1 | 23.7 | . | . | . | . | . | 38.6
CCCOc1ccccc1C1CC(=O)NC2=C1C(=O)CCC2 (centres undefined) | 37 | 97 | . | . | . | 28 | 33
CCC(C)NC(=O)NC(=O)N(C1CCCCC1)S(C)(=O)=O (centres undefined) | . | / | . | . | . | . | /
COc1ccc(C(=O)Nc2cccc3c2CCCC3)cc1 | 24 | / | / | / | . | / | .
CCC(=O)N1CCN(c2ccc(Cl)cc2NC(=O)c2ccc([N+](=O)[O-])o2)CC1 | 34 | / | / | / | . | / | .
SMILES | IEC-6 tox | b-catenin transl | MT stabilizer | Ba/F3 V617F tox | KLF5 inhibitor | BaF3 tox | IEC-6 cytotox cf
C=CCn1c(COc2ccc(Cl)cc2)nnc1SCC(=O)c1c(N)n(C)c(=O)n(C)c1=O | . | . | . | . | . | . | /
CCN1/C(=C/c2ccc3cc(C)cc(C)c3[n+]2CC)Sc2cc(C)ccc21 | 43 | . | . | 101 | . | 86 | 37
Cc1cccc(-c2nnc3n2N=C(c2ccccc2Br)CS3)c1 | 34 | . | . | 37 | . | 33 | .
COc1cc2c(cc1OC)C1C(C(=O)Nc3ccccc3N3CCN(C)CC3)c3ccccc3C(=O)N1CC2 (centres undefined) | . | . | . | . | . | . | /
O=C(CCc1ccccc1)Nc1ccc(Cl)cn1 | 68 | 140 | 36 | 67 | . | 51 | 40
COc1cc2ncnc(NCc3ccc(Cl)cc3)c2cc1OC | 29 | . | . | . | . | . | 23
COc1ccc(CN(C)CC(=O)Nc2ccc(Cl)cc2C(F)(F)F)c(OC)c1 | . | . | . | . | . | . | /
